system: Plasmodium falciparum; experiment: In vitro activity against Plasmodium falciparum; type: functional, organism-based
How it was run: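 P. falciparum cultures at 0.3-0.5% parasitemia (percentage of infected erythrocytes) exposed to drug for one parasite cycle (48 h). Some drugs were dissolved in DMSO, then diluted in culture medium (final DMSO ≤0.25%). [3H]hypoxanthine was then added for 18 h to measure viability. IC50 is 50% inhibition of parasite growth, given as the mean of at least two independent experiments in triplicate using different stock solutions.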

In order of falling IC50:
1. CC[N+](CC)(CC)CCCCCC[N+](CC)(CC)CCCCCC[N+](CC)(CC)CC  800000 nM
2. CCCCC[N+](C)(C)CC(C)O (stereo unspecified)  115000 nM
3. CCCCCC[N+]1(C)CCCC1  26000 nM
4. CCCCCCCCCCCC[N+](C)(C)CCC[N+](C)(C)CCCCCCCCCCCC  10800 nM
5. CCCCCC[N+](CC)(CC)CC  9700 nM
6. CCCCCCCC[N+](C)(C)C  5000 nM
7. CCCCCCCC[N+](C)(C)CCO  3850 nM
8. CCCCCCCCCCCC[N+](C)(C)CCCCCCCCCCCCCCCC[N+](C)(C)CCCCCCCCCCCC  1800 nM
9. CCCCCCCCCCCCCCCC[N+](C)(C)CCO  810 nM
10. CCCCCCCCCCCC[N+](C)(C)C(C)C(O)c1ccccc1 (stereo unspecified)  670 nM
11. C[N+](C)(C)CCCCCCCCc1ccccc1  620 nM
12. CC[N+](CC)(CC)CCCCCCCC[N+](CC)(CC)CC  540 nM
13. CCCCCCCCCCCC[N+](C)(C)CC(C)O (stereo unspecified)  430 nM
14. CCCCCCCCCCCCCCCC[N+]1(C)CCCC1  420 nM
15. C#CC[N+](C)(CC#C)CCCCCCCCCCCC  380 nM
16. C#CC[N+](C)(C)CCCCCCCCCCCC  360 nM
17. CCCCCCCCCCCCCCCCCC[N+](CC)(CC)CC  270 nM
18. CCCCCCCCCCCCCC[N+]1(C)CCCC1  270 nM
19. C=CC[N+](C)(C)CCCCCCCCCCCC  270 nM
20. C#CCC[N+](C)(C)CCCCCCCCCCCC  230 nM
21. CCCCCCCCCCCC[N+](C)(C)CCCCCC[N+](C)(C)CCCCCCCCCCCC  220 nM
22. CCCCCCCCCCCC[N+]1(C)CCCC1  220 nM
23. CCCCCCCCCCCC[N+](C)(C)CCCCCCCCCCCC[N+](C)(C)CCCCCCCCCCCC  180 nM
24. CCCCCCCCCCCCCCCC[N+](CC)(CC)CC  140 nM
25. C=CC[N+](C)(CC=C)CCCCCCCCCCCC  140 nM
26. CC[N+](CC)(CC)CCCCCCCCCCCC[N+](CC)(CC)CC  45 nM
27. C#CCC[N+](C)(C)CCCCCCCCCCCC[N+](C)(C)CCC#C  44 nM
28. C[N+]1(CCCCCCCCCCCC[N+]2(C)CCCC2)CCCC1  13 nM
29. C#CC[N+](C)(C)CCCCCCCCCCCC[N+](C)(C)CC#C  7.6 nM
30. C=CC[N+](CC)(CC)CCCCCCCCCCCC[N+](CC)(CC)CC=C  5.3 nM
31. CC[N+](CC)(CCO)CCCCCCCCCCCCCCCC[N+](CC)(CC)CCO  4.9 nM
32. C[N+](C)(C)CCCCCCCCCCCCCCCC[N+](C)(C)C  4 nM
33. CC[N+](CC)(CC)CCCCCCCCCCCCCCCC[N+](CC)(CC)CC  1.6 nM
34. C[N+]1(CCCCCCCCCCCCCC[N+]2(C)CCCC2)CCCC1  1.1 nM
35. C[N+]1(CCCCCCCCCCCCCCCC[N+]2(C)CCCC2)CCCC1  0.64 nM
36. CC[N+](CC)(CC)CCCCCCCCCCCCCCCCCCCCC[N+](CC)(CC)CC  0.003 nM

From ChEMBL document CHEMBL1133585, “Antimalarial activity of compounds interfering with Plasmodium falciparum phospholipid metabolism: comparison between mono- and bisquaternary ammonium salts” (J Med Chem, 2000)
